Consider one compound from ChEMBL document CHEMBL4373727, “Thienopyrimidinone Derivatives That Inhibit Bacterial tRNA (Guanine37-N1)-Methyltransferase (TrmD) by Restructuring the Active Site with a Tyrosine-Flipping Mechanism” (J Med Chem, 2019).

Test [1] has as its target T1, tRNA (guanine-N(1)-)-methyltransferase (Pseudomonas aeruginosa (strain ATCC 15692 / DSM 22644 / CIP 104116 / JCM14847 / LMG 12228 / 1C / PRS 101 / PAO1), UniProt Q9HXQ1).
T1 sequence (Q9HXQ1 whole entry): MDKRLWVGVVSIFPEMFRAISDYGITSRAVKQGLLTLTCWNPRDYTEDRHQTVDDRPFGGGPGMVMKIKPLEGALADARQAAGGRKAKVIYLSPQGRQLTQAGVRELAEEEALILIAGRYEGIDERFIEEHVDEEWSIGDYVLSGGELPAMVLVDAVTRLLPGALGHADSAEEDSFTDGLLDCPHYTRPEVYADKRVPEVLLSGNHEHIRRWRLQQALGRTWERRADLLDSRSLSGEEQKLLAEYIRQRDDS
As to the kind of experiment: Binding affinity to Pseudomonas aeruginosa tRNA (guanine(37)-N1)-methyltransferase (Leu5 to Asp25 residues) expressed in Escherichia coli BL21 (DE3) Rosetta T1R cells by surface plasmon resonance assay. The procedure, abridged:
(§1)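 SPR at 25 °C. His-tagged TrmD (50 μg/mL) captured on an anti-His antibody surface (about 2200 RU), with a blank reference cell. Buffer: 50 mM Tris-HCl pH 8, 150 mM NaCl, 1 mM MgCl2, 1 mM DTT, 0.05% Tween-20. Analyte in 2-fold dilutions, injected lowest to highest at 30 μL/min, 30 s contact, 240 s dissociation. KD from steady-state affinity fit.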

Test [2] addresses T2, tRNA (guanine-N(1)-)-methyltransferase (Mycobacterium tuberculosis (strain ATCC 25618 / H37Rv), UniProt P9WFY7).
T2 sequence (P9WFY7 whole entry): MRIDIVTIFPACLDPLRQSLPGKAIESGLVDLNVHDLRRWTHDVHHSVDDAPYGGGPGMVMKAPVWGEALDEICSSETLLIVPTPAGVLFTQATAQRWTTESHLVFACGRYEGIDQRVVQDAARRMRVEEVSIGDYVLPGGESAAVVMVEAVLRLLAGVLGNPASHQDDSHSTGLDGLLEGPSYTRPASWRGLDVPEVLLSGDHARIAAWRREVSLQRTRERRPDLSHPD
As to the kind of experiment: Binding affinity to full length Mycobacterium tuberculosis tRNA (guanine(37)-N1)-methyltransferase expressed in Escherichia coli BL21 (DE3) by surface plasmon resonance assay. The procedure, abridged:
as §1
A general note: SPR reads the build-up and loss of mass on a sensor chip optically.

In test [3] the target is T3, tRNA (guanine-N(1)-)-methyltransferase (Mycobacterium tuberculosis (strain ATCC 25618 / H37Rv)) (UniProt P9WFY7).
T3 sequence (whole entry): T2 sequence (P9WFY7 whole entry)
As to the kind of experiment: Binding affinity to full length Mycobacterium tuberculosis tRNA (guanine(37)-N1)-methyltransferase expressed in Escherichia coli BL21 (DE3) assessed as association rate constant by surface plasmon resonance assay. The procedure, abridged: as §1

The target in test [4] is T4, tRNA (guanine-N(1)-)-methyltransferase (Pseudomonas aeruginosa (strain ATCC 15692 / DSM 22644 / CIP 104116 / JCM14847 / LMG 12228 / 1C / PRS 101 / PAO1)) (UniProt Q9HXQ1).
T4 sequence (whole entry): T1 sequence (Q9HXQ1 whole entry)
As to the kind of experiment: Binding affinity to Pseudomonas aeruginosa tRNA (guanine(37)-N1)-methyltransferase (Leu5 to Asp25 residues) expressed in Escherichia coli BL21 (DE3) Rosetta T1R cells assessed as dissociation rate constant by surface plasmon resonance assay. Put shortly: as §1

Test [5] concerns the target T3, tRNA (guanine-N(1)-)-methyltransferase (Mycobacterium tuberculosis (strain ATCC 25618 / H37Rv)). As to the kind of experiment: Binding affinity to full length Mycobacterium tuberculosis tRNA (guanine(37)-N1)-methyltransferase expressed in Escherichia coli BL21 (DE3) assessed as dissociation rate constant by surface plasmon resonance assay. The procedure, abridged:
as §1

Test [6] concerns the target T5, tRNA (guanine-N(1)-)-methyltransferase (Staphylococcus aureus (strain NCTC 8325 / PS 47)) (UniProt Q2FZ43).
T5 sequence (whole entry): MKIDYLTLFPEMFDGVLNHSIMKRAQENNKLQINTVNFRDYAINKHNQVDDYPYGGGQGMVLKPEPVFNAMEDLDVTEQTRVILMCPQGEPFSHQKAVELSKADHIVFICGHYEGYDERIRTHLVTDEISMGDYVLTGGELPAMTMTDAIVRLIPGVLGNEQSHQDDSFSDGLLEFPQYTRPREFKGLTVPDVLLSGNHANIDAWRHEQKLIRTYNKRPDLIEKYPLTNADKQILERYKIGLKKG
The experiment in a line: Binding affinity to full length Staphylococcus aureus tRNA (guanine(37)-N1)-methyltransferase expressed in Escherichia coli BL21 (DE3) assessed as dissociation rate constant by surface plasmon resonance assay. Put shortly:
as §1

Test [7] addresses T5, tRNA (guanine-N(1)-)-methyltransferase (Staphylococcus aureus (strain NCTC 8325 / PS 47)). As to the kind of experiment: Binding affinity to full length Staphylococcus aureus tRNA (guanine(37)-N1)-methyltransferase expressed in Escherichia coli BL21 (DE3) assessed as association rate constant by surface plasmon resonance assay. The procedure, abridged: as §1
Test [8] concerns the target T6, tRNA (guanine-N(1)-)-methyltransferase (Staphylococcus aureus (strain NCTC 8325 / PS 47), UniProt Q2FZ43).
T6 sequence (Q2FZ43 whole entry): T5 sequence (whole entry)
The experiment in a line: Binding affinity to full length Staphylococcus aureus tRNA (guanine(37)-N1)-methyltransferase expressed in Escherichia coli BL21 (DE3) by surface plasmon resonance assay. Put shortly: as §1

Test [9] has as its target T4, tRNA (guanine-N(1)-)-methyltransferase (Pseudomonas aeruginosa (strain ATCC 15692 / DSM 22644 / CIP 104116 / JCM14847 / LMG 12228 / 1C / PRS 101 / PAO1)). As to the kind of experiment: Binding affinity to Pseudomonas aeruginosa tRNA (guanine(37)-N1)-methyltransferase (Leu5 to Asp25 residues) expressed in Escherichia coli BL21 (DE3) Rosetta T1R cells assessed as thermal stabilization of protein by measuring change in melting temperature at 2 mM by SYPRO orange based thermal shift assay. The procedure, abridged:
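Thermal shift: 4 μM TrmD with 5× SYPRO Orange and ligand in 50 mM Tris-HCl pH 8, 150 mM NaCl, 1 mM MgCl2, 1 mM DTT, 0.05% Tween-20. Buffer-only control. Heated from 25 to 95 °C in a real-time PCR instrument, and Tm taken as the unfolding midpoint. Ligand levels: SAH 2 mM, inhibitors 0.1 mM.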

Test [10] has the same target. As to the kind of experiment: Binding affinity to Pseudomonas aeruginosa tRNA (guanine(37)-N1)-methyltransferase (Leu5 to Asp25 residues) expressed in Escherichia coli BL21 (DE3) Rosetta T1R cells assessed as association rate constant by surface plasmon resonance assay. The procedure, abridged: as §1

Regarding `Nc1ncnc2c1ncn2[C@@H]1O[C@H](CSCC[C@H](N)C(=O)O)[C@@H](O)[C@H]1O` [S-ADENOSYLHOMOCYSTEINE], the Kd turned out to be 5.9 µM in test [1], 10.1 µM in [2] and 3.3 µM in test [8]. Moreover, the Ka in test [3] was 7700 M⁻¹ s⁻¹; in test [7] it was 279000 M⁻¹ s⁻¹; in test [10] it was 55500 M⁻¹ s⁻¹. Besides, the Kdiss in test [4] stood at 0.326 s⁻¹; in test [5], 0.0775 s⁻¹; in test [6], 0.92 s⁻¹. Also, the ΔTm in test [9] was in the range of 4 to 29 °C.

One may read the Kd as the constant that tells how readily two partners part at equilibrium. A high value points to lower affinity. As a reminder, the ΔTm is the shift of the melting midpoint relative to a reference.
